Data taken from paper PMC10413923 (Journal of Enzyme Inhibition and Medicinal Chemistry, 2023).

Legend:
Assay type in all cases: cell-based
NF-kβ = NF-kβ level by ELISA in LPS-human macrophages; conditions: 14b at EC50 (5.3 µmol/mL), 48 h
Outline: (§1)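 IL-6, IL-1β, TNF-α and NF-κB levels were measured in LPS-stimulated human macrophages exposed to test compound. Comparison groups were untreated LPS-macrophages as negative control and dexamethasone-treated macrophages as reference.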

HO-1 (HMOX1) = test: HO-1; conditions: LPS-human macrophages, 48 h; 14b at EC50 (5.3 µmol/mL); qPCR
Outline: (§2)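 LPS-stimulated human macrophages (inflammatory model) were exposed to test compound at 5.3 µmol/mL for 48 h. Akt and HMOX1 (HO-1) gene expression was measured alongside untreated LPS-macrophages as negative control and dexamethasone-treated macrophages as reference. Expression is reported as fold change relative to untreated macrophage cells.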

IL-1β = IL-1β level by ELISA in conditioned medium of LPS-human macrophages; conditions: 14b at EC50 (5.3 µmol/mL), 48 h
Outline: as §1

IL-6 = IL-6 level by ELISA in conditioned medium of LPS-human macrophages; conditions: 14b at EC50 (5.3 µmol/mL), 48 h
Outline: as §1

TNF-α = TNF-α level by ELISA in conditioned medium of LPS-human macrophages; conditions: 14b at EC50 (5.3 µmol/mL), 48 h
Outline: as §1

Akt = Akt gene expression by qPCR in LPS-human macrophages; conditions: 48 h, 14b at EC50 (5.3 µmol/mL)
Outline: as §2

Row | SMILES | NF-kβ modulation compared with Dexa (in words) (NF-kβ) | reduction in NF-kβ level relative to untreated control cells (NF-kβ) | upregulation of HO-1 gene expression compared to untreated macrophage cells (HO-1 (HMOX1)) | reduction in IL-1β level relative to untreated macrophage cells (IL-1β) | reduction in IL-6 level relative to negative control cells (IL-6) | reduction in TNF-α level relative to untreated control cells (TNF-α) | increase in Akt gene expression relative to untreated macrophage cells (Akt)
1 | COc1ccc(C(C)=NNC(=O)COc2ccc3c(C)cc(=O)oc3c2C)cc1OC [Compound 14b, 2–(4,8-Dimethyl-2-oxo-2H-chromen-7-yloxy)-N'-(1–(3,4-dimethoxyphenyl)ethylidene)acetohydrazide] | comparable efficacy to Dexa | 2.31 fold | 6.5 fold | 1.65 fold | 1.41 fold | 1.19 fold | –
2 | C[C@@H]1C[C@H]2[C@@H]3CCC4=CC(=O)C=C[C@]4(C)[C@@]3(F)[C@@H](O)C[C@]2(C)[C@@]1(O)C(=O)CO [Dexa, dexamethasone, reference compound] | – | – | 4.38 fold | – | – | – | 3.2 fold
